Data as given in ChEMBL document CHEMBL1135642, “Synthesis and biological evaluation of 7,8,9,10-tetrahydroimidazo[1,2-c]pyrido[3,4-e]pyrimdin-5(6H)-ones as functionally selective ligands of the benzodiazepine receptor site on the GABA(A) receptor” (J Med Chem, 2002).
Calls of active or inactive are those of the source. No cut-off for these calls is given here.

How the values were obtained:
[1] = target: GABA-A receptor; anion channel (Rattus norvegicus) (UniProt O09028+P15431+P18506+P18508+P19969+P20236+P23574+P23576+P28471+P28473+P30191+P62813+P63079+P63138+Q91ZM7+Q9ES14); assay: Binding affinity by displacement of [3H]flumazenil from rat cortex homogenates; Not active; assay type: functional
How it was run: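 Displacement of [3H]flumazenil from rat cortex homogenates. […] Values are averages (±SD); some analogues were run once as a single set of triplicates. NA means an IC50 was not achieved at the highest dose tested.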

[2] = target: T1, Gamma-aminobutyric acid receptor subunit alpha-2 (Homo sapiens) (UniProt P47869); assay: Maximum percent potentiation against gamma-aminobutyric acid (GABA) A receptor, alpha 2; details: Xenopus laevis
T1 sequence (whole entry): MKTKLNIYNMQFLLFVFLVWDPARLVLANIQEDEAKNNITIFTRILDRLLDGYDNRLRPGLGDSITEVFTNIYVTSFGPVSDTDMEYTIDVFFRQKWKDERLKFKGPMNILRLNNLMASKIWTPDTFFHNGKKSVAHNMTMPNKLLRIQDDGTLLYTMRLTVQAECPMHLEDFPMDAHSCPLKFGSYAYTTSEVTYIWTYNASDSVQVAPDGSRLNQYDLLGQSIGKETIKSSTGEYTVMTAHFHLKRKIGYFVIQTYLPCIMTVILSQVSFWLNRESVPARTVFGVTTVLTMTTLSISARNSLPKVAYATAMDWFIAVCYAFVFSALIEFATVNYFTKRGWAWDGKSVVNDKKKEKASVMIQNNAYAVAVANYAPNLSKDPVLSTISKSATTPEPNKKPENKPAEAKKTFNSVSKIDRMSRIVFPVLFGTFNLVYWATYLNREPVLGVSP
How it was run: (§1)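 Xenopus laevis oocytes were injected with human cRNA for the α, β and γ subunits needed to express each receptor subtype (α1, α2, α3 or α5). Electrophysiological recording was used to read potentiation, and the effective concentration and maximal percent potentiation were derived from it.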

Rattus norvegicus = organism: Rattus norvegicus; assay: Rat behavioral spontaneous Locomotor Activity; assay type: functional
How it was run: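 Male Sprague-Dawley rats received the test drug iv in 50% aqueous PEG-400, which also served as the control vehicle. They were then placed in an automated activity monitor, and movement time, total distance and vertical activity were recorded over 15 min. Each drug was compared against vehicle, and NS marks a difference that was not significant.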

[3] = target: T2, Gamma-aminobutyric acid receptor subunit alpha-1 (Homo sapiens) (UniProt P14867); assay: Maximum percent potentiation against gamma-aminobutyric acid (GABA) A receptor, alpha 1; details: Xenopus laevis; how it was run: as §1
T2 sequence (whole entry): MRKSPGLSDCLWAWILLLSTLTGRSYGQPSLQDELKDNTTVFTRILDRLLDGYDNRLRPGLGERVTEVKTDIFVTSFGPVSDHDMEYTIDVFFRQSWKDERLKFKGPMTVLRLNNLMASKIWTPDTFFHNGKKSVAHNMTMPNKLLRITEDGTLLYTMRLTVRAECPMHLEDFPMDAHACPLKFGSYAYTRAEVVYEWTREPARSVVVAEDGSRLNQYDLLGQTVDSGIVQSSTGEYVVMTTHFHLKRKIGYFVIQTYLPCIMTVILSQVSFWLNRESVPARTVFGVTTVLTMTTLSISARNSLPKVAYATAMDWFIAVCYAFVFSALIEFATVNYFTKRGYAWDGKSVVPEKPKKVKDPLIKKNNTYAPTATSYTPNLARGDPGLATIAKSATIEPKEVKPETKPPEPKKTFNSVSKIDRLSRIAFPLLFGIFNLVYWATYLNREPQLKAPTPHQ

[4] = target: T3, Gamma-aminobutyric acid receptor subunit alpha-2 (Homo sapiens, UniProt P47869); assay: Effective concentration against gamma-aminobutyric acid (GABA) A receptor, alpha 2; parameters: species or system Xenopus laevis; how it was run: as §1
T3 sequence (P47869 whole entry): T1 sequence (whole entry)

[5] = target: T4, Gamma-aminobutyric acid receptor subunit alpha-3 (Homo sapiens) (UniProt P34903); assay: Maximum percent potentiation against gamma-aminobutyric acid (GABA) A receptor, alpha 3; details: Xenopus laevis; how it was run: as §1
T4 sequence (whole entry): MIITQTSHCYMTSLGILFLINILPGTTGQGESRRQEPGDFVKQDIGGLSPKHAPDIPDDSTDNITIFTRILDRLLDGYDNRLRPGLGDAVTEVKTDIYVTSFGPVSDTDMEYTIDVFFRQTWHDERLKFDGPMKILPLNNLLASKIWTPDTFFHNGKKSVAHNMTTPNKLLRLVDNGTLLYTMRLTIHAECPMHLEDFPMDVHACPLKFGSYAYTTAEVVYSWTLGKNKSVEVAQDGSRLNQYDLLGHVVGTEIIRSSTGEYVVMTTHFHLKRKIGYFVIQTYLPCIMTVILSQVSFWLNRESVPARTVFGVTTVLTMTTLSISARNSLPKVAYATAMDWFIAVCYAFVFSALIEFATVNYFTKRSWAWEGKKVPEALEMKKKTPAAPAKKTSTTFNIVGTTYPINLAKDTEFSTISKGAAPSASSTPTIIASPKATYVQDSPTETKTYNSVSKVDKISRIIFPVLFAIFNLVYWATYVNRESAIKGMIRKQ

[6] = target: T5, Gamma-aminobutyric acid receptor subunit alpha-3 (Homo sapiens, UniProt P34903); assay: Effective concentration against gamma-aminobutyric acid (GABA) A receptor, alpha 3; parameters: species or system Xenopus laevis; how it was run: as §1
T5 sequence (P34903 whole entry): T4 sequence (whole entry)

[7] = target: T6, Gamma-aminobutyric acid receptor subunit alpha-5 (Homo sapiens) (UniProt P31644); assay: Maximum percent potentiation against gamma-aminobutyric acid (GABA) A receptor, alpha 5; details: Xenopus laevis; how it was run: as §1
T6 sequence (whole entry): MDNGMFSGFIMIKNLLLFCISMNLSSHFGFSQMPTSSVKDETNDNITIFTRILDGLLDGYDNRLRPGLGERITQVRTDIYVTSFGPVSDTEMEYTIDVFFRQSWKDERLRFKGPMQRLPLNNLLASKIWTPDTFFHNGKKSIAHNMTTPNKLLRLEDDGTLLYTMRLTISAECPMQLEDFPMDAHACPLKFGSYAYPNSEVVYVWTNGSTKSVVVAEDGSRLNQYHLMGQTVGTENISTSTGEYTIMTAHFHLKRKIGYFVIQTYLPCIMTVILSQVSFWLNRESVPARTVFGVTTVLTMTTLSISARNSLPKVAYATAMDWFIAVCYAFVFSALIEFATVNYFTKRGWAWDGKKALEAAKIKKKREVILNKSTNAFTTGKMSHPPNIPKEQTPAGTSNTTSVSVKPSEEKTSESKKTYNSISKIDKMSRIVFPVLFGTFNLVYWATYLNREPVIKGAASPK

[8] = target: T7, Gamma-aminobutyric acid receptor subunit alpha-5 (Homo sapiens, UniProt P31644); assay: Effective concentration against Gamma-aminobutyric acid A receptor, alpha 5; parameters: species or system Xenopus laevis; how it was run: as §1
T7 sequence (P31644 whole entry): T6 sequence (whole entry)

[9] = target: GABA-A receptor; anion channel; assay: Binding affinity was determined by displacement of [3H]flumazenil from rat cortex homogenates; assay type: functional
How it was run: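 Displacement of [3H]flumazenil from rat cortex homogenates. Values are averages (±SD); some analogues were run once as a single set of triplicates. NA means an IC50 was not achieved at the highest dose tested.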

[10] = target: T8, Gamma-aminobutyric acid receptor subunit alpha-1 (Homo sapiens, UniProt P14867); assay: Effective concentration against gamma-aminobutyric acid (GABA) A receptor, alpha 1; parameters: species or system Xenopus laevis; how it was run: as §1
T8 sequence (P14867 whole entry): T2 sequence (whole entry)

Row | SMILES | NA [1] | Activity [2] [%] | minimum effective dose on locomotor activity (Rattus norvegicus) [mg/kg] | Activity [3] [%] | EC50 [4] [nM] | Activity [5] [%] | EC50 [6] [nM] | Activity [7] [%] | EC50 [8] [nM] | Ki [9] [nM] | EC50 [10] [nM] | OMNI med (Rattus norvegicus) [mg/kg]
1 | COc1ccc(-c2cn3c(O)nc4c(c3n2)CN(C(=O)c2ccccc2)CC4)cc1 | inactive |  |  |  |  |  |  |  |  |  |  | 
2 | COc1ccc(-c2cn3c(O)nc4c(c3n2)CN(Cc2ccccc2)CC4)cc1 |  | 142 | 0.06 | 122 |  |  |  |  |  |  |  | 
3 | O=C(c1ccccc1)N1CCc2nc(O)n3cc(-c4cccc(Cl)c4)nc3c2C1 | inactive |  |  |  |  |  |  |  |  |  |  | 
4 | Cc1ccc(-c2cn3c(O)nc4c(c3n2)CN(Cc2ccccc2)CC4)cc1 |  | 94 |  | 62 | 1180 | 174 | 3830 | 17 | 650 | 43 | 266 | 
5 | Oc1nc2c(c3nc(-c4cccc(F)c4)cn13)CN(Cc1ccccc1)CC2 |  | 81 | 2 | 92 |  |  |  |  |  |  |  | 
6 | CCCCCC(=O)N1CCc2nc(O)n3cc(-c4ccccc4F)nc3c2C1 | inactive |  |  |  |  |  |  |  |  |  |  | 
7 | Oc1nc2c(c3nc(-c4ccccc4F)cn13)CN(CC1CC1)CC2 |  | 36 |  | 31 | 1160 | 28 | 424 | 7 | 94 | 30 | 135 | 
8 | Oc1nc2c(c3nc(-c4ccccc4F)cn13)CNCC2 | inactive |  |  |  |  |  |  |  |  |  |  | 
9 | Cc1nnc2n1-c1ccc(Cl)cc1C(c1ccccc1)=NC2 [ALPRAZOLAM] |  | 333 |  | 327 | 12 | 774 | 69 | 206 | 10 | 3.3 | 37 | 0.125
10 | Oc1nc2c(c3nc(-c4ccccc4F)cn13)CN(Cc1cccs1)CC2 |  | 54 |  | 50 | 67 | 96 | 367 | 49 | 375 | 0.5 | 107 | 
11 | Cc1ccc(-c2nc3ccc(C)cn3c2CC(=O)N(C)C)cc1 [ZOLPIDEM] |  | 291 |  | 322 |  | 700 |  | < 20 | > 3000 |  |  | 0.25
12 | CCCCN1CCc2nc(O)n3cc(-c4ccccc4F)nc3c2C1 |  | 86 |  | 70 | 247 | 72 | 394 | 4 | 291 | 7.3 | 258 | 
13 | O=C(OCc1ccccc1)N1CCc2[nH]c(=O)n3cc(-c4ccccc4F)nc3c2C1 |  |  |  |  | < 100 |  |  |  | 1000 | 39 | < 100 | 
14 | O=c1[nH]c2c(c3nc(-c4ccccc4F)cn13)CN(Cc1cnc[nH]1)CC2 |  |  |  |  | 459 |  | 425 |  | 439 | 10.1 | 118 | 
15 | Oc1nc2c(c3nc(-c4ccc(F)cc4)cn13)CN(Cc1ccccc1)CC2 |  | 155 | 1 | 186 |  |  |  |  |  |  |  | 
16 | O=c1[nH]c2c(c3nc(-c4ccccc4F)cn13)CN(Cc1ccccc1)CC2 |  |  |  |  | 20 |  | 20 |  | 74 | 1.3 | 18 | 
17 | Oc1nc2c(c3nc(-c4ccccc4F)cn13)CN(c1ncccn1)CC2 |  | 44 |  | 0 | 84 | 35 | 117 | 0 |  | 133 |  | 
18 | O=c1[nH]c2c(c3nc(-c4ccc(F)cc4F)cn13)CN(Cc1ccccc1)CC2 |  |  |  |  | 210 |  | 500 |  | 323 | 2 | 92 | 
19 | Oc1nc2c(c3nc(-c4ccccc4F)cn13)CN(Cc1cccnc1)CC2 |  | 78 | 0.5 | 29 |  | 81 |  | 0 |  |  |  | 
20 | CCC(=O)N1CCc2nc(O)n3cc(-c4ccccc4F)nc3c2C1 |  | 22 |  | 12 | 110 | 9 | 116 | 0 |  | 216 | 95 | 
21 | O=c1[nH]c2c(c3nc(-c4ccccc4F)cn13)CN(CC1CCCCC1)CC2 |  |  |  |  | 202 |  | 213 |  | 231 | 0.9 | 127 | 
